Reference: ChEMBL document CHEMBL4627281, “A small molecule inhibitor of PCSK9 that antagonizes LDL receptor binding via interaction with a cryptic PCSK9 binding groove” (Bioorg Med Chem, 2020)
The source made the active and inactive calls. The calls are words filed in the database; no cut-off is given here.

Experiments:
[1] = Tmax in C57BL/6 mouse at 20 mg/kg, sc administered as single dose measured upto 24 hrs by LC-MS/MS analysis; type: ADME, organism-based; conditions: in vivo
How it was run: (§1)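 Male C57BL/6 mice, single dose: IV 5 mg/kg in 85% saline/10% Solutol HS15/5% DMSO; SC 20 mg/kg in same vehicle; PO 20 mg/kg in 1% methylcellulose in water. About 110 µL blood taken into K2EDTA by retro-orbital puncture (terminal bleed by cardiac puncture under isoflurane) at 0.033–24 h. Plasma spun at 2000 g, 5 min, 4 °C, stored near −70 °C; n = 3 per route.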

PCSK9/LDLR = PCSK9/LDLR (Homo sapiens, UniProt Q8NBP7); test: Inhibition of recombinant human His-tagged PCSK9 interaction with recombinant LDLR AB domain (unknown origin) measured after 3 hrs by horseradish peroxidase-coupled TMB substrate based spectrophotometry; type: protein assay
How it was run: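 ELISA plates pre-coated with LDLR-EGF-AB domain. Compounds serially diluted from 10 mM DMSO stocks in reaction buffer, with 7 ng His-tagged human PCSK9 added, 3 h at room temperature with shaking. Binding detected with biotinylated anti-His antibody (1 h), then HRP-streptavidin (20 min), then substrate (15 min); absorbance read at 450/540 nm. IC50 taken from the % inhibition curve.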

[2] = target: Platelet-derived growth factor receptor beta (Homo sapiens, UniProt P09619); test: Inhibition of recombinant human N-terminal GST-tagged PDGFRbeta cytoplasmic domain (557 to 1106 residues) expressed in baculovirus expression system using FAM-labelled P22 peptide as substrate preincubated for 10 mins followed by substrate addition and measured after 1 hr in presence of ATP by fluorescence assay
[3] = target: Proto-oncogene tyrosine-protein kinase Src (Homo sapiens, UniProt P12931); test: Inhibition of recombinant human full-length N-terminal GST-tagged SRC (1 to 536 residues) expressed in baculovirus expression system using FAM-labelled P4 peptide as substrate preincubated for 10 mins followed by substrate addition and measured after 1 hr in presence of ATP by fluorescence assay
[4] = target: Proprotein convertase subtilisin/kexin type 9 (Homo sapiens) (UniProt Q8NBP7); test: Binding affinity to biotinylated recombinant human PCSK9 at 0.2 to 0.4 uM incubated for 2 mins followed by further incubation for 10 mins by biolayer interferometry
How it was run: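 Biolayer interferometry: biotinylated PCSK9 (27 µg/mL) loaded onto a Super Streptavidin biosensor and blocked with biocytin. Compound (0.2–25.6 µM) associated for 2 min, then dissociated for 10 min. Background signal subtracted to remove non-specific binding.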

[5] = Clearance in CD1 mouse at 0.4 mg/kg, iv administered as cassette dose measured upto 24 hrs by LC-MS/MS analysis; type: ADME, organism-based; conditions: in vivo
How it was run: (§2)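 Male CD1 mice (second cassette 28–29 g, 7–8 weeks) given one IV 5-in-1 cassette at 0.4 mg/kg per compound in 5% DMAC/5% Solutol HS15/90% saline. Blood (~20 µL) into K2EDTA from the facial vein at 0.083–24 h, terminal bleed by cardiac puncture under isoflurane. Blood diluted with deionised water, stored at −80 °C, analysed by positive-ESI mass spectrometry.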

[6] = AUCinfinity in CD1 mouse at 0.4 mg/kg, iv administered as cassette dose measured upto 24 hrs by LC-MS/MS analysis; type: ADME, organism-based; design: dose 0.4 mg/kg, route intravenous, time infinity; conditions: in vivo; how it was run: as §2
[7] = Mean residence time (0 to infinity) in CD1 mouse at 0.4 mg/kg, iv administered as cassette dose measured upto 24 hrs by LC-MS analysis; type: ADME, organism-based; conditions: in vivo; how it was run: as §2
[8] = Clearance in C57BL/6 mouse at 5 mg/kg, iv administered as single dose measured upto 24 hrs by LC-MS/MS analysis; type: ADME, organism-based; conditions: in vivo; how it was run: as §1
[9] = Volume of distribution at steady state in C57BL/6 mouse at 5 mg/kg, iv administered as single dose measured upto 24 hrs by LC-MS/MS analysis; type: ADME, organism-based; conditions: in vivo, read-out: Vdss; how it was run: as §1
[10] = Terminal half life in C57BL/6 mouse at 5 mg/kg, iv administered as single dose measured upto 24 hrs by LC-MS/MS analysis; type: ADME, organism-based; conditions: in vivo, read-out: beta t1/2 (converted); how it was run: as §1
[11] = AUClast in C57BL/6 mouse at 20 mg/kg, sc administered as single dose measured upto 24 hrs by LC-MS/MS analysis; type: ADME, organism-based; design: dose 20 mg/kg, time < 24 hr, route subcutaneous; conditions: in vivo; how it was run: as §1
[12] = AUClast in C57BL/6 mouse at 20 mg/kg, po administered as single dose measured upto 24 hrs by LC-MS/MS analysis; type: ADME, organism-based; design: dose 20 mg/kg, time < 24 hr, route oral; conditions: in vivo; how it was run: as §1
[13] = AUClast in C57BL/6 mouse at 5 mg/kg, iv administered as single dose measured upto 24 hrs by LC-MS/MS analysis; type: ADME, organism-based; design: dose 5 mg/kg, time < 24 hr, route intravenous; conditions: in vivo; how it was run: as §1
[14] = AUCinfinity in C57BL/6 mouse at 20 mg/kg, sc administered as single dose measured upto 24 hrs by LC-MS/MS analysis; type: ADME, organism-based; design: dose 20 mg/kg, time infinity, route subcutaneous; conditions: in vivo; how it was run: as §1
[15] = AUCinfinity in C57BL/6 mouse at 5 mg/kg, iv administered as single dose measured upto 24 hrs by LC-MS/MS analysis; type: ADME, organism-based; design: dose 5 mg/kg, route intravenous, time infinity; conditions: in vivo; how it was run: as §1
[16] = Mean residence time ( 0 to infinity) in C57BL/6 mouse at 5 mg/kg, iv administered as single dose measured upto 24 hrs by LC-MS/MS analysis; type: ADME, organism-based; conditions: in vivo; how it was run: as §1
[17] = Bioavailability in C57BL/6 mouse at 20 mg/kg, sc administered as single dose measured upto 24 hrs by LC-MS/MS analysis; type: ADME, organism-based; conditions: in vivo; how it was run: as §1
[18] = Oral bioavailability in C57BL/6 mouse at 20 mg/kg administered as single dose measured upto 24 hrs by LC-MS/MS analysis; type: ADME, organism-based; conditions: in vivo; how it was run: as §1
Mus musculus [19] = test: Antihyperlipidemic activity in C57BL/6 mouse assessed as decrease in total cholesterol level at 3.28 mg/kg/day, sc administered daily for 14 days and measured on day 15 by colorimetric method; type: functional, organism-based
How it was run: (§3)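 Female C57BL/6 wild-type or PCSK9−/− mice (8–16 weeks), acclimatised 7 days, 5 per group, dosed SC daily for 14 days at 3.28 or 16.4 mg/kg/day in 5% DMSO/95% saline, or vehicle alone. Blood taken into EDTA on days 0, 5, 10 and 15; plasma from 2500 g spin, stored at −20 °C. Total cholesterol and triglycerides read by colorimetric kits, PCSK9 by mouse ELISA; unpaired two-tailed t test against vehicle.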

Mus musculus [20] = test: Antihyperlipidemic activity in C57BL/6 mouse assessed as decrease in total cholesterol level at 16.4 mg/kg/day, sc administered daily for 14 days and measured on day 15 by colorimetric method relative to control; type: functional; design: scale not given: the % may be the effect or the level left; how it was run: as §3
Mus musculus [21] = test: Effect on total triglyceride level in C57BL/6 mouse at 3.28 to 16.4 mg/kg/day, sc administered daily for 14 days and measured on day 15 by colorimetric method; type: ADME, organism-based; conditions: in vivo, 336 h; how it was run: as §3
Mus musculus [22] = test: Up regulation of PCSK9 expression in C57BL/6 mouse at 16.4 mg/kg/day, sc administered daily for 10 days measured post last dose by ELISA; type: functional, organism-based; conditions: in the assay text read “for 14 days” for “for 10 days”; how it was run: as §3
[23] = Toxicity in C57BL/6 mouse assessed as change in behavior at 3.28 to 16.4 mg/kg/day, sc administered daily for 14 days; type: organism-based; conditions: in vivo, 336 h

Proprotein convertase subtilisin/kexin type 9 (Homo sapiens), sequence (Q8NBP7 31-152 limits assumed): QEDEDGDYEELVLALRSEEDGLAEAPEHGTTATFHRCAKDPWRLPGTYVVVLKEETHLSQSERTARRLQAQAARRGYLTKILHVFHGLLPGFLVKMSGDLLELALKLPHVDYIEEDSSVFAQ
Proprotein convertase subtilisin/kexin type 9 (Homo sapiens), sequence (Q8NBP7 153-692 limits assumed): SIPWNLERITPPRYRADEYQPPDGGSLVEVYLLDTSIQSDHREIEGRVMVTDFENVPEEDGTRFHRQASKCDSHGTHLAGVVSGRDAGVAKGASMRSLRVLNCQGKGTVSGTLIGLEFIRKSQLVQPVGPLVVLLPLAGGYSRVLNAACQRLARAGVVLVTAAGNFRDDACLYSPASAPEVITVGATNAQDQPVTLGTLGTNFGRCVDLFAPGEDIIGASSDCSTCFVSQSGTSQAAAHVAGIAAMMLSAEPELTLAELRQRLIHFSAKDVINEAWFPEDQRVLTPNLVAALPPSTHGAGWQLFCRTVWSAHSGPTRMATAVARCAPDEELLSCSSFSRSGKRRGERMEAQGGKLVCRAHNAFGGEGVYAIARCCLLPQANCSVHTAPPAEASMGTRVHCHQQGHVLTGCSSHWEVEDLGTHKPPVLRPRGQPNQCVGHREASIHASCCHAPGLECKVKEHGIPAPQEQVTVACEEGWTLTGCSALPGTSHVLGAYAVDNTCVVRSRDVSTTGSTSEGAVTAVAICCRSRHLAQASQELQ
PCSK9/LDLR, sequence (Q8NBP7 31-152 limits assumed): as the sequence (Q8NBP7 31-152 limits assumed) above
PCSK9/LDLR, sequence (Q8NBP7 153-692 limits assumed): as the sequence (Q8NBP7 153-692 limits assumed) above
PCSK9/LDLR, sequence (P01130 22-860 partner limits assumed): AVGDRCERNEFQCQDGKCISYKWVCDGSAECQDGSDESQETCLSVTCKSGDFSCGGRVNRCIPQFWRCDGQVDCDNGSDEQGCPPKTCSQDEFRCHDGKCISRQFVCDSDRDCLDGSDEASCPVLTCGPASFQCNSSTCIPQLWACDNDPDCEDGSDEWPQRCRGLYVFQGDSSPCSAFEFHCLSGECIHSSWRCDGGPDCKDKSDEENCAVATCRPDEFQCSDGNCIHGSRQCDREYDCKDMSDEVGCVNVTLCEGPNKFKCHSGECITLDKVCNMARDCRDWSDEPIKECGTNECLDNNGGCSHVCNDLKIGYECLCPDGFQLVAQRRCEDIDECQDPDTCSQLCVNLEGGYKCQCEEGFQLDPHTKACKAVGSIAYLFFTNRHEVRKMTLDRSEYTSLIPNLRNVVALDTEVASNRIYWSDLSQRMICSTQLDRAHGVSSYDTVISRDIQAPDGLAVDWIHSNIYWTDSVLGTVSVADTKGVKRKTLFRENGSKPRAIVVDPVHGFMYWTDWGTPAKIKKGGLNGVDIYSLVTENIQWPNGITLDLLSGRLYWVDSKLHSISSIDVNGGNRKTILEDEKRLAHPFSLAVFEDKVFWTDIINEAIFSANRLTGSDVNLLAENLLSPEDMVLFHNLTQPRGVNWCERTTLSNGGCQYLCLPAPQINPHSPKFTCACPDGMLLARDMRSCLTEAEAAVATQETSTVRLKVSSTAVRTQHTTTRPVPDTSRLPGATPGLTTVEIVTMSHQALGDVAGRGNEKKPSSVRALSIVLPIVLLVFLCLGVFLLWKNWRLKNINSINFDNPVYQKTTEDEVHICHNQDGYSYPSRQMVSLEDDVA
Platelet-derived growth factor receptor beta, sequence (P09619 whole entry, the tested form may be a part): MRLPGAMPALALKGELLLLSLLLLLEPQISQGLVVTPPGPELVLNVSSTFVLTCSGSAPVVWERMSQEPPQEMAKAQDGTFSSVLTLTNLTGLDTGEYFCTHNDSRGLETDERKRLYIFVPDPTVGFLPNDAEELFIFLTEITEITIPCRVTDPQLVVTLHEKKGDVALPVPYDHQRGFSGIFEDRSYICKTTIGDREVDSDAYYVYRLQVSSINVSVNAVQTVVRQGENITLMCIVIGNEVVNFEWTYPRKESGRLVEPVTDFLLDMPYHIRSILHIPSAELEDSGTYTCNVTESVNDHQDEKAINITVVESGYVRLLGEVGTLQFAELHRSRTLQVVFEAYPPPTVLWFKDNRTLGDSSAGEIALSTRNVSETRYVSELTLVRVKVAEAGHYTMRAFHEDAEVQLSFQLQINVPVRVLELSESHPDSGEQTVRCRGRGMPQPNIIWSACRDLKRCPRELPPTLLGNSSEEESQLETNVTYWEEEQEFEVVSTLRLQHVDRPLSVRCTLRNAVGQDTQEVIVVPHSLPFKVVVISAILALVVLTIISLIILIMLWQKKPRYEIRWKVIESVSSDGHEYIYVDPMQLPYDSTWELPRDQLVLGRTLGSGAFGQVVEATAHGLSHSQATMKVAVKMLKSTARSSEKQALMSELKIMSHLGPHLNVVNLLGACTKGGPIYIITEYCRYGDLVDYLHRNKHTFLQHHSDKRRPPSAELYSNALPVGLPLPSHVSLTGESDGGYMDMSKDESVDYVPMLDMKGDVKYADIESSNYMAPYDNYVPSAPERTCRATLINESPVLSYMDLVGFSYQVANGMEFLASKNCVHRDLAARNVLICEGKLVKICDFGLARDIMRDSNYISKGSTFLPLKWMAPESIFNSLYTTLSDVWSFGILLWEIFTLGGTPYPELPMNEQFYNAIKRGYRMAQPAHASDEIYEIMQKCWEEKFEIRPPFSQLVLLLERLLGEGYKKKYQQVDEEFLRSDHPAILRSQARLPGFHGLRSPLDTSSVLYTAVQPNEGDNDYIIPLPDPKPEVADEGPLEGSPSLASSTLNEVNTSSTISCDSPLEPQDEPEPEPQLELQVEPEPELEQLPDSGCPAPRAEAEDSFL
Proto-oncogene tyrosine-protein kinase Src, sequence (P12931 2-536 limits assumed): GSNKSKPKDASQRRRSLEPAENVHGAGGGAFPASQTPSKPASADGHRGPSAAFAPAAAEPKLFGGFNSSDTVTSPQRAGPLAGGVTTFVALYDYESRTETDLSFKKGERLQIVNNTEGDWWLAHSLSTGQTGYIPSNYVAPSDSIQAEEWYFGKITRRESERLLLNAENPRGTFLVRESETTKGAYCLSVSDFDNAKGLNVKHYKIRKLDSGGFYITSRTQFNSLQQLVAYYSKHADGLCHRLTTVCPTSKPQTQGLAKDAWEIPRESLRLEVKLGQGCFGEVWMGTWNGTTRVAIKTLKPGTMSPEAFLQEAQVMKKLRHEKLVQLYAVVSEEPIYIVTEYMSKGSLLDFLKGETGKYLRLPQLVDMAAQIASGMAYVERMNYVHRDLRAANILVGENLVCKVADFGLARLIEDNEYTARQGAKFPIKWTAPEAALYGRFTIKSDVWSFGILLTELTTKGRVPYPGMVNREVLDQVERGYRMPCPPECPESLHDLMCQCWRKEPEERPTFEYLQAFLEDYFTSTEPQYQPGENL

Tmax [1]: 1 h | IC50 (PCSK9/LDLR): 0.537 µM | IC50 [2]: > 10 µM | IC50 [3]: > 10 µM | Activity [4]: inactive | clearance [5]: 5 mL/min/kg | AUC(0-inf) [6]: 1470 ng·h/mL | MRT inf [7]: 34.9 h | clearance [8]: 18.2 mL/min/kg | Vd [9]: 3.87 L/kg | half-life [10]: 9.86 h | AUC(0-t) at 24 h [11]: 16100 ng·h/mL | AUC(0-t) at 24 h [12]: 92.3 ng·h/mL | AUC(0-t) at 24 h [13]: 4380 ng·h/mL | AUC(0-inf) [14]: 16800 ng·h/mL | AUC(0-inf) [15]: 4600 ng·h/mL | MRT inf [16]: 3.56 h | bioavailability [17]: 91.3% | bioavailability [18]: 0.527%
Compound: Cc1cn(-c2cc(CN3CCC[C@H](N)C3)cc(NC(=O)c3ccc(C)c(Oc4ccccc4)c3)c2)cn1
Activity (Mus musculus [19]): inactive | Activity (Mus musculus [20]): 10% | Activity (Mus musculus [21]): Non-Toxic | Activity (Mus musculus [22]): Active | Activity [23]: Non-Toxic
